This passage reports MIC and Activity results from ChEMBL document CHEMBL4043191, “Discovery of novel inhibitors of multidrug-resistant Acinetobacter baumannii” (2017).

Converted amounts (≈) assume the structure as drawn.

Test [1] has as its system Acinetobacter baumannii. Description: Antimicrobial activity against Acinetobacter baumannii ATCC AB19606 incubated for 16 to 20 hrs by broth microdilution method. It counts as functional. The essentials:
(§1)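 CLSI broth microdilution in CAMHB, twofold dilutions at final 0.250–128 µg/mL, each in triplicate. Overnight colonies from 5% horse blood agar were suspended in PBS to OD600 0.1 and diluted to a starting inoculum of 5 x 10^5 CFU/mL. Incubated 37 °C for 16–20 h. MIC is the lowest concentration with no visible growth. Quality control used E. coli ATCC 25922 with ampicillin. Final DMSO <1%.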

Test [2] relates to Acinetobacter baumannii. Nature of the test: Antimicrobial activity against Acinetobacter baumannii ATCC AB17978 incubated for 16 to 20 hrs by broth microdilution method. The format is functional. Put shortly:
as §1

Test [3] concerns Acinetobacter baumannii. Nature of the test: Antimicrobial activity against Acinetobacter baumannii isolate AB5075 incubated for 16 to 20 hrs by broth microdilution method. The format is functional. The essentials: as §1
The subject of test [4] is Acinetobacter baumannii. Description: Antimicrobial activity against Acinetobacter baumannii isolate AB5711 incubated for 16 to 20 hrs by broth microdilution method. It counts as functional. The essentials: as §1
Test [5] concerns Acinetobacter baumannii. Description: Antimicrobial activity against Acinetobacter baumannii isolate AB3560 incubated for 16 to 20 hrs by broth microdilution method. It counts as functional. Put shortly:
as §1

In test [6] the test system is Acinetobacter baumannii. Nature of the test: Antimicrobial activity against Acinetobacter baumannii isolate AB3638 incubated for 16 to 20 hrs by broth microdilution method. The format is functional. The essentials: as §1
The test system of test [7] is Acinetobacter baumannii. Nature of the test: Antimicrobial activity against Acinetobacter baumannii isolate AB0087 incubated for 16 to 20 hrs by broth microdilution method. It counts as functional. Put shortly:
as §1

For test [8], the system named is Acinetobacter baumannii. Nature of the test: Antimicrobial activity against Acinetobacter baumannii isolate AB4052 incubated for 16 to 20 hrs by broth microdilution method. It counts as functional. Put shortly: as §1
The test system of test [9] is Acinetobacter baumannii. Nature of the test: Antimicrobial activity against Acinetobacter baumannii isolate AB5674 incubated for 16 to 20 hrs by broth microdilution method. The format is functional. Put shortly:
as §1

The subject of test [10] is Acinetobacter baumannii. Nature of the test: Antimicrobial activity against Acinetobacter baumannii isolate AB0967 incubated for 16 to 20 hrs by broth microdilution method. It counts as functional. Put shortly:
as §1

Test [11] deals with Acinetobacter baumannii. Description: Antimicrobial activity against Acinetobacter baumannii isolate AB4795 incubated for 16 to 20 hrs by broth microdilution method. The format is functional. The essentials:
as §1

Test [12] has as its system Acinetobacter baumannii. Nature of the test: Antimicrobial activity against Acinetobacter baumannii isolate AB4957 incubated for 16 to 20 hrs by broth microdilution method. The format is functional. Put shortly:
as §1

Test [13] relates to Acinetobacter baumannii. Nature of the test: Antimicrobial activity against Acinetobacter baumannii isolate AB585 incubated for 16 to 20 hrs by broth microdilution method. The format is functional. The essentials:
as §1

Test [14] concerns Acinetobacter baumannii. Nature of the test: Antimicrobial activity against Acinetobacter baumannii isolate AB499 incubated for 16 to 20 hrs by broth microdilution method. The format is functional. Put shortly: as §1
Test [15] concerns Acinetobacter baumannii. Description: Antimicrobial activity against Acinetobacter baumannii isolate AB5075 assessed as reduction in bacterial colony count at 16 ug/ml incubated for 24 hrs by time kill kinetics assay relative to initial bacterial inoculum. The format is functional. Put shortly: (§2)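 Time-kill assay on AB5075. 1 mL CAMHB containing compound at 1, 2, 4 or 8× MIC was seeded with 5–7 x 10^5 CFU/mL and shaken at 37 °C for 24 h. Aliquots taken at 0, 6, 12 and 24 h were serially diluted, plated on LB agar and incubated 24 h at 37 °C before counting. Result given as log10 CFU/mL decrease versus initial inoculum. No-drug control; duplicate runs.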

Test [16] relates to Acinetobacter baumannii. Description: Antimicrobial activity against Acinetobacter baumannii isolate AB5075 assessed as reduction in bacterial colony count at 32 ug/ml incubated for 24 hrs by time kill kinetics assay relative to initial bacterial inoculum. The format is functional. Put shortly:
as §2

Test [17] relates to Acinetobacter baumannii. Nature of the test: Antimicrobial activity against Acinetobacter baumannii isolate AB5075 assessed as reduction in bacterial colony count at 64 ug/ml incubated for 24 hrs by time kill kinetics assay relative to initial bacterial inoculum. The format is functional. Put shortly:
as §2

In test [18] the test system is Acinetobacter baumannii. Nature of the test: Antimicrobial activity against Acinetobacter baumannii isolate AB5075 assessed as reduction in bacterial colony count at 128 ug/ml incubated for 24 hrs by time kill kinetics assay relative to initial bacterial inoculum. The format is functional. The essentials:
as §2

For test [19], the system named is Acinetobacter baumannii. Nature of the test: Antimicrobial activity against Acinetobacter baumannii isolate AB5075 assessed as reduction in bacterial colony count at 32 ug/ml incubated for 30 mins by time kill kinetics assay relative to initial bacterial inoculum.
Test [20] relates to Acinetobacter baumannii. Nature of the test: Bactericidal activity against Acinetobacter baumannii isolate AB5075 assessed as reduction in bacterial colony count at 32 ug/ml incubated for 30 mins by time kill kinetics assay relative to initial bacterial inoculum relative to control. The arrangement: scale not given: the % may be the effect or the level left.

Regarding `CCO[C@@H]1CCC[C@H](CC(=O)NNc2ccccc2)[C@H]1O`, the minimum inhibitory concentration (MIC) is 16 µg/mL (≈ 54.7 µM) against Acinetobacter baumannii [1]; 16 µg/mL (≈ 54.7 µM) with Acinetobacter baumannii [2]; 16 µg/mL (≈ 54.7 µM) in the test with Acinetobacter baumannii [3]; 32 µg/mL (≈ 109 µM) against Acinetobacter baumannii [4]; 32 µg/mL (≈ 109 µM) against Acinetobacter baumannii [5]; 16 µg/mL (≈ 54.7 µM) against Acinetobacter baumannii [6]. Besides, the MIC was found to be 4 µg/mL (≈ 13.7 µM) in the test with Acinetobacter baumannii [7]; 32 µg/mL (≈ 109 µM) against Acinetobacter baumannii [8]; 16 µg/mL (≈ 54.7 µM) in the test on Acinetobacter baumannii [9]; 16 µg/mL (≈ 54.7 µM) against Acinetobacter baumannii [10]; 8 µg/mL (≈ 27.4 µM) against Acinetobacter baumannii [11]; 32 µg/mL (≈ 109 µM) in the test on Acinetobacter baumannii [12]. Moreover, the results for the MIC against Acinetobacter baumannii [13] and with Acinetobacter baumannii [14] were 8 µg/mL (≈ 27.4 µM) and 1 µg/mL (≈ 3.42 µM), respectively. Moreover, the Activity is 0.46 log10CFU/ml in the test on Acinetobacter baumannii [15], 0.75 log10CFU/ml in the test with Acinetobacter baumannii [16], 1.24 log10CFU/ml in the test on Acinetobacter baumannii [17] and 1.74 log10CFU/ml with Acinetobacter baumannii [18].
Take `CCOCCC(=O)NNc1ccccc1`: the MIC stood at 16 µg/mL (≈ 76.8 µM) against Acinetobacter baumannii [1]; 16 µg/mL (≈ 76.8 µM) against Acinetobacter baumannii [2]; 16 µg/mL (≈ 76.8 µM) in the test on Acinetobacter baumannii [3]; 16 µg/mL (≈ 76.8 µM) in the test on Acinetobacter baumannii [4]; 32 µg/mL (≈ 154 µM) in the test with Acinetobacter baumannii [5]; 16 µg/mL (≈ 76.8 µM) in the test with Acinetobacter baumannii [6]. For the same molecule, the MIC against Acinetobacter baumannii [7] was found to be 2 µg/mL (≈ 9.6 µM); with Acinetobacter baumannii [8], 32 µg/mL (≈ 154 µM); against Acinetobacter baumannii [9], 16 µg/mL (≈ 76.8 µM); in the test with Acinetobacter baumannii [10] it was 16 µg/mL (≈ 76.8 µM); against Acinetobacter baumannii [11] it was 8 µg/mL (≈ 38.4 µM); with Acinetobacter baumannii [12], 32 µg/mL (≈ 154 µM). Also, the MIC against Acinetobacter baumannii [13] came to 8 µg/mL (≈ 38.4 µM); against Acinetobacter baumannii [14] it was 1 µg/mL (≈ 4.8 µM). The Activity with Acinetobacter baumannii [15] came out at 0.73 log10CFU/ml; in the test on Acinetobacter baumannii [16] it was 1.02 log10CFU/ml; in the test on Acinetobacter baumannii [17] it was 1.42 log10CFU/ml; in the test on Acinetobacter baumannii [18], 2.1 log10CFU/ml.
As for `Oc1ccc(Cl)cc1Cc1cc(Cl)ccc1O` [DICHLOROPHEN], the MIC against Acinetobacter baumannii [1] amounted to 16 µg/mL (≈ 59.5 µM); with Acinetobacter baumannii [2], 16 µg/mL (≈ 59.5 µM); against Acinetobacter baumannii [3], 32 µg/mL (≈ 119 µM); against Acinetobacter baumannii [4] it was 16 µg/mL (≈ 59.5 µM); with Acinetobacter baumannii [5] it was 16 µg/mL (≈ 59.5 µM); against Acinetobacter baumannii [6], 16 µg/mL (≈ 59.5 µM). The MIC was 8 µg/mL (≈ 29.7 µM) in the test on Acinetobacter baumannii [7]; 16 µg/mL (≈ 59.5 µM) against Acinetobacter baumannii [8]; 16 µg/mL (≈ 59.5 µM) in the test on Acinetobacter baumannii [9]; 16 µg/mL (≈ 59.5 µM) with Acinetobacter baumannii [10]; 16 µg/mL (≈ 59.5 µM) against Acinetobacter baumannii [11]; 16 µg/mL (≈ 59.5 µM) against Acinetobacter baumannii [12]. Further, the minimum inhibitory concentration (MIC) in the test with Acinetobacter baumannii [13] and against Acinetobacter baumannii [14] was 8 µg/mL (≈ 29.7 µM) throughout. Moreover, the Activity entry was “>=3 log10CFU/ml” with Acinetobacter baumannii [19] and 99.9% in the test with Acinetobacter baumannii [20].
